Source: ChEMBL document CHEMBL3046507, “Synthesis and herbicidal activities of novel 3-N-substituted amino-6-methyl-4-(3-trifluoromethylphenyl)pyridazine derivatives” (2008)

Assays:
Spirodela polyrhiza [1] = test: Inhibition of chlorophyll in Spirodela polyrhiza fronds at 1 ug/mL using light intensity of 45 uE/m2/s measured after 7 days; type: functional; settings: 168 h
How it was run: (§1)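 Giant duckweed assay. Compound in DMF dropped onto filter paper, solvent evaporated 15 min, paper placed in flask with 15 mL fresh medium and shaken >10 min. 10 fronds inoculated per flask and grown 7 days at 23-26 °C, 16 h light/8 h dark, ca. 45 µE m^-2 s^-1. DMF plus medium served as control. Chl extracted in 96% ethanol overnight at 4 °C; OD read at 665 and 649 nm; content expressed as percent of control.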

Amaranthus retroflexus [2] = test: Herbicidal activity against Amaranthus retroflexus assessed as inhibition of fresh plant weight at 75 g/ha using postemergence protocol measured after 24 days under green house conditions; settings: post-emergence
[3] = system: Brassica rapa subsp. oleifera; test: Herbicidal activity against Brassica rapa subsp. oleifera assessed as inhibition of fresh plant weight at 750 g/ha using preemergence protocol measured after 24 days under green house conditions; settings: pre-emergence
[4] = system: Brassica rapa subsp. oleifera; test: Herbicidal activity against Brassica rapa subsp. oleifera assessed as inhibition of fresh plant weight at 750 g/ha using postemergence protocol measured after 24 days under green house conditions; settings: post-emergence
Amaranthus retroflexus [5] = test: Herbicidal activity against Amaranthus retroflexus assessed as inhibition of fresh plant weight at 750 g/ha using preemergence protocol measured after 24 days under green house conditions; settings: pre-emergence
[6] = system: Brassica rapa subsp. oleifera; test: Herbicidal activity against Brassica rapa subsp. oleifera assessed as inhibition of fresh plant weight at 75 g/ha using postemergence protocol measured after 24 days under green house conditions; settings: post-emergence
Amaranthus retroflexus [7] = test: Herbicidal activity against Amaranthus retroflexus assessed as inhibition of fresh plant weight at 300 g/ha using postemergence protocol measured after 24 days under green house conditions; settings: post-emergence
Amaranthus retroflexus [8] = test: Herbicidal activity against Amaranthus retroflexus assessed as inhibition of fresh plant weight at 600 g/ha using postemergence protocol measured after 24 days under green house conditions; settings: post-emergence
Amaranthus retroflexus [9] = test: Herbicidal activity against Amaranthus retroflexus assessed as inhibition of fresh plant weight at 150 g/ha using postemergence protocol measured after 24 days under green house conditions; settings: post-emergence
Digitaria [10] = test: Herbicidal activity against Digitaria adscendens assessed as inhibition of fresh plant weight at 750 g/ha using postemergence protocol measured after 24 days under green house conditions; settings: in Digitaria adscendens, post-emergence
[11] = system: Brassica rapa subsp. oleifera; test: Herbicidal activity against Brassica rapa subsp. oleifera assessed as inhibition of fresh plant weight at 600 g/ha using postemergence protocol measured after 24 days under green house conditions; settings: post-emergence
Echinochloa crus-galli [12] = test: Herbicidal activity against Echinochloa crus-galli (barnyard grass) assessed as inhibition of fresh plant weight at 750 g/ha using preemergence protocol measured after 24 days under green house conditions; settings: pre-emergence
Amaranthus retroflexus [13] = test: Herbicidal activity against Amaranthus retroflexus assessed as inhibition of fresh plant weight at 750 g/ha using postemergence protocol measured after 24 days under green house conditions; settings: post-emergence
Echinochloa crus-galli [14] = test: Herbicidal activity against Echinochloa crus-galli (barnyard grass) assessed as inhibition of fresh plant weight at 750 g/ha using postemergence protocol measured after 24 days under green house conditions; settings: post-emergence
[15] = system: Brassica rapa subsp. oleifera; test: Herbicidal activity against Brassica rapa subsp. oleifera assessed as inhibition of fresh plant weight at 300 g/ha using postemergence protocol measured after 24 days under green house conditions; settings: post-emergence
[16] = system: Brassica rapa subsp. oleifera; test: Herbicidal activity against Brassica rapa subsp. oleifera assessed as inhibition of fresh plant weight at 150 g/ha using postemergence protocol measured after 24 days under green house conditions; settings: post-emergence
Digitaria [17] = test: Herbicidal activity against Digitaria adscendens assessed as inhibition of fresh plant weight at 750 g/ha using preemergence protocol measured after 24 days under green house conditions; settings: in Digitaria adscendens, pre-emergence
Spirodela polyrhiza [18] = test: Inhibition of chlorophyll in Spirodela polyrhiza fronds at 10 ug/mL using light intensity of 45 uE/m2/s measured after 7 days; type: functional; settings: 168 h; how it was run: as §1
Digitaria [19] = test: Herbicidal activity against Digitaria adscendens assessed as inhibition of fresh plant weight at 600 g/ha using preemergence protocol […] under green house conditions; type: functional; settings: in Digitaria adscendens, pre-emergence
How it was run: (§2)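 Pre-emergence treatment. Aboveground fresh weight measured 24 days later; percent inhibition calculated against controls. Two replicates per treatment.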

Echinochloa crus-galli [20] = test: Herbicidal activity against Echinochloa crus-galli (barnyard grass) assessed as inhibition of fresh plant weight at 600 g/ha using preemergence protocol […] under green house conditions; type: functional; settings: pre-emergence; how it was run: as §2
Amaranthus retroflexus [21] = test: Herbicidal activity against Amaranthus retroflexus assessed as inhibition of fresh plant weight at 600 g/ha using preemergence protocol measured […] under green house conditions; type: functional; settings: pre-emergence; how it was run: as §2
Digitaria [22] = test: Herbicidal activity against Digitaria adscendens assessed as inhibition of fresh plant weight at 600 g/ha using postemergence protocol […] under green house conditions; type: functional; settings: in Digitaria adscendens, post-emergence
How it was run: (§3)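 Weed seedlings at one-leaf-and-one-stem stage sprayed post-emergence with test solution at 750, 600, 300, 150 or 75 g/ha. Aboveground fresh weight determined 24 days after treatment; percent inhibition calculated relative to controls. Two replicates per treatment.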

[23] = system: Brassica rapa subsp. oleifera; test: Herbicidal activity against Brassica rapa subsp. oleifera assessed as inhibition of fresh plant weight at 600 g/ha using preemergence protocol measured […] under green house conditions; type: functional; settings: pre-emergence; how it was run: as §2
Echinochloa crus-galli [24] = test: Herbicidal activity against Echinochloa crus-galli (barnyard grass) assessed as inhibition of fresh plant weight at 600 g/ha using postemergence protocol measured […] under green house conditions; type: functional; settings: post-emergence; how it was run: as §3

| SMILES | inhibition at 1 µg/mL (Spirodela polyrhiza [1]) | inhibition at 75 g/ha (Amaranthus retroflexus [2]) | inhibition at 750 g/ha [3] | inhibition at 750 g/ha [4] | inhibition at 750 g/ha (Amaranthus retroflexus [5]) | inhibition at 75 g/ha [6] | inhibition at 300 g/ha (Amaranthus retroflexus [7]) | inhibition at 600 g/ha (Amaranthus retroflexus [8]) | inhibition at 150 g/ha (Amaranthus retroflexus [9]) | inhibition at 750 g/ha (Digitaria [10]) | inhibition at 600 g/ha [11] | inhibition at 750 g/ha (Echinochloa crus-galli [12]) | inhibition at 750 g/ha (Amaranthus retroflexus [13]) | inhibition at 750 g/ha (Echinochloa crus-galli [14]) | inhibition at 300 g/ha [15] | inhibition at 150 g/ha [16] | inhibition at 750 g/ha (Digitaria [17]) | inhibition at 10 µg/mL (Spirodela polyrhiza [18]) | also measured |
| --- | --- | --- | --- | --- | --- | --- | --- | --- | --- | --- | --- | --- | --- | --- | --- | --- | --- | --- | --- |
| Cc1cc(-c2cccc(C(F)(F)F)c2)c(Nc2ccccc2)nn1 | 100% | 18% | 48% | 99% | 33% | 66% | 43% | 61% | 41% | 0% | 92% | 43% | 60% | 15% | 84% | 74% | 43% | 100% | – |
| Cc1cccc(Nc2nnc(C)cc2-c2cccc(C(F)(F)F)c2)c1 | 100% | – | 18% | 79% | 81% | – | 25% | 52% | 23% | 6% | 42% | 8% | 64% | 29% | 30% | 0% | 7% | 100% | – |
| Cc1ccc(Nc2nnc(C)cc2-c2cccc(C(F)(F)F)c2)cc1 | 95% | – | 82% | 99% | 90% | – | 28% | 59% | 17% | 18% | 59% | 0% | 85% | 2% | 54% | 39% | 17% | 96% | – |
| Cc1cc(-c2cccc(C(F)(F)F)c2)c(Nc2ccccc2F)nn1 | 100% | 39% | 18% | 100% | 0% | 60% | 58% | 75% | 48% | 40% | 96% | 0% | 100% | 21% | 88% | 67% | 15% | 100% | – |
| Cc1cc(-c2cccc(C(F)(F)F)c2)c(Nc2ccc(F)cc2)nn1 | 100% | 32% | 8% | 88% | 19% | 55% | 55% | 64% | 43% | 0% | 93% | 2% | 85% | 23% | 83% | 58% | 0% | 100% | – |
| Cc1cc(-c2cccc(C(F)(F)F)c2)c(Nc2ccc(Cl)cc2)nn1 | 87% | 42% | 18% | 100% | 0% | 52% | 60% | 66% | 45% | 0% | 90% | 0% | 100% | 0% | 89% | 87% | 0% | 100% | – |
| Cc1cc(-c2cccc(C(F)(F)F)c2)c(Nc2cccc(C(F)(F)F)c2)nn1 | 100% | 32% | 0% | 96% | 0% | 48% | 42% | 54% | 37% | 0% | 88% | 0% | 95% | 8% | 79% | 72% | 0% | 100% | – |
| CCOC(=O)n1nc(C)cc(-c2cccc(C(F)(F)F)c2)c1=O | – | – | – | – | – | – | – | 61% | – | – | 55% | – | – | – | – | – | – | 100% | inhibition at 600 g/ha (Digitaria [19]): 100%; inhibition at 600 g/ha (Echinochloa crus-galli [20]): 46%; inhibition at 600 g/ha (Amaranthus retroflexus [21]): 100%; inhibition at 600 g/ha (Digitaria [22]): 13%; inhibition at 600 g/ha [23]: 87%; inhibition at 600 g/ha (Echinochloa crus-galli [24]): 0% |
| CCCn1nc(C)cc(-c2cccc(C(F)(F)F)c2)c1=O | – | – | – | – | – | – | – | 28% | – | – | 6% | – | – | – | – | – | – | 90% | inhibition at 600 g/ha (Digitaria [19]): 100%; inhibition at 600 g/ha (Echinochloa crus-galli [20]): 82%; inhibition at 600 g/ha (Amaranthus retroflexus [21]): 51%; inhibition at 600 g/ha (Digitaria [22]): 19%; inhibition at 600 g/ha [23]: 61%; inhibition at 600 g/ha (Echinochloa crus-galli [24]): 5% |
| O=C(Nc1ccc(F)cc1F)c1cccnc1Oc1cccc(C(F)(F)F)c1 [DIFLUFENICAN] | 90% | 41% | 71% | 98% | 90% | 44% | 74% | 100% | 70% | 83% | 98% | 94% | 100% | 67% | 94% | 88% | 100% | 94% | – |
